Source: ChEMBL document CHEMBL4190344, “Synthesis of substituted phenanthrene-9-benzimidazole conjugates: Cytotoxicity evaluation and apoptosis inducing studies” (Eur J Med Chem, 2017)
Active and inactive are the calls of the source. The calls are words filed in the database; no cut-off is given here.

What was measured:
[1] = tested on: PC-3; test: Induction of cell death in human PC3 cells assessed as induction of chromatin condensation at 10 uM incubated for 48 hrs by acridine orange and ethidium bromide staining based fluorescence microscopy; format: functional
Procedure, shortened: (§1)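 PC-3 cells (1 × 10^6 cells/mL) were treated with compound and kept 48 h at 37 °C, 5% CO2. Acridine orange and ethidium bromide (10 µg/mL) were added in equal volumes. After 10 min, cells were imaged by fluorescence microscopy (ex 488/em 550 nm, 200×).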

[2] = tested on: HCT-116; test: Cytotoxicity in human HCT116 cells incubated for 48 hrs by MTT assay; format: functional, cell-based; conditions: HCT-116, 48 h
Procedure, shortened: (§2)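 Cells (1 × 10^4/well) were seeded in medium with 10% FBS and left 24 h at 37 °C. Compound diluted in medium was then added, alongside a vehicle control, for 48 h. MTT (5 mg/mL stock) was added for 4 h, formazan dissolved in DMSO and absorbance read at 570 nm.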

[3] = tested on: PC-3; test: Cytotoxicity in human PC3 cells incubated for 48 hrs by MTT assay; format: functional, cell-based; conditions: PC-3, 48 h
Procedure, shortened: as §2, with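 “nm. IC50 taken as the concentration giving 50% inhibition.” for “nm.”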

[4] = tested on: DU-145; test: Cytotoxicity in human DU145 cells incubated for 48 hrs by MTT assay; format: functional, cell-based; conditions: DU-145, 48 h
Procedure, shortened: as §2, with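 “nm. IC50 taken as the concentration giving 50% inhibition.” for “nm.”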

[5] = tested on: HCT-15; test: Cytotoxicity in human HCT15 cells incubated for 48 hrs by MTT assay; format: functional, cell-based; conditions: HCT-15, 48 h
Procedure, shortened: as §2, with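 “nm. IC50 taken as the concentration giving 50% inhibition.” for “nm.”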

[6] = tested on: PC-3; test: Induction of morphological changes in human PC3 cells assessed as increase in nuclear shrinkage at 2.5 to 10 uM incubated for 48 hrs by phase contrast microscopy; format: functional, cell-based
Procedure, shortened: (§3)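 PC-3 cells at 1 × 10^5 cells/mL adhered overnight, then received compound at 2.5, 5.0 or 10.0 µM. After 48 h, morphology (viable cell number, nuclear shrinkage, detachment) was imaged by phase contrast microscopy.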

[7] = tested on: PC-3; test: Induction of morphological changes in human PC3 cells assessed as increase in cell detachment at 2.5 to 10 uM incubated for 48 hrs by phase contrast microscopy; format: functional, cell-based; procedure, shortened: as §3
[8] = tested on: PC-3; test: Induction of cell death in human PC3 cells assessed as induction of apoptotic body formation at 10 uM incubated for 48 hrs by acridine orange and ethidium bromide staining based fluorescence microscopy; format: functional; procedure, shortened: as §1
[9] = tested on: PC-3; test: Induction of cell death in human PC3 cells assessed as induction of cell shrinkage at 10 uM incubated for 48 hrs by acridine orange and ethidium bromide staining based fluorescence microscopy; format: functional; procedure, shortened: as §1
[10] = tested on: PC-3; test: Induction of cell death in human PC3 cells assessed as induction of membrane blebbing at 10 uM incubated for 48 hrs by acridine orange and ethidium bromide staining based fluorescence microscopy; format: functional; procedure, shortened: as §1
[11] = tested on: PC-3; test: Induction of apoptosis in human PC3 cells assessed as induction of condensed nuclei formation at 2.5 to 10 uM incubated for 48 hrs by DAPI staining based fluorescence microscopy; format: functional, cell-based
Procedure, shortened: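 Compound-treated PC-3 cells were PBS-washed, permeabilised with 0.1% Tween 20 for 10 min and stained with 1 µM DAPI. Nuclear morphology was viewed by fluorescence microscopy at ex 359/em 461 nm, 200×.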

[12] = tested on: PC-3; test: Cell cycle arrest in human PC3 cells assessed as accumulation at G0/G1 phase at 2.5 uM incubated for 24 hrs by propidium iodide staining based flow cytometry (reference value: 56.67%); format: functional
[13] = tested on: PC-3; test: Cell cycle arrest in human PC3 cells assessed as accumulation at G2/M phase at 2.5 uM incubated for 24 hrs by propidium iodide staining based flow cytometry (reference value: 25.96%); format: functional
[14] = tested on: PC-3; test: Cell cycle arrest in human PC3 cells assessed as accumulation at S phase at 2.5 uM incubated for 24 hrs by propidium iodide staining based flow cytometry (reference value: 13.92%); format: functional
[15] = tested on: PC-3; test: Cell cycle arrest in human PC3 cells assessed as accumulation at G0/G1 phase at 5 uM incubated for 24 hrs by propidium iodide staining based flow cytometry (reference value: 56.67%); format: functional
[16] = tested on: PC-3; test: Cell cycle arrest in human PC3 cells assessed as accumulation at S phase at 2.10 uM incubated for 24 hrs by propidium iodide staining based flow cytometry (reference value: 13.92%); format: functional
[17] = tested on: PC-3; test: Induction of reactive oxygen species in human PC3 cells at 2.5 to 10 uM incubated for 6 hrs by DCFDA dye based spectrofluorometry; format: functional, cell-based
Procedure, shortened: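 PC-3 cells (1 × 10^6 cells/mL) adhered overnight, then were treated at 2.5, 5.0 or 10.0 µM. Medium was replaced with DCFDA 10 µM for 30 min in the dark, and fluorescence read by spectrofluorometer at ex 488/em 525 nm. N-acetyl cysteine pretreatment before compound and H2O2 were used as comparisons.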

[18] = tested on: PC-3; test: Induction of mitochondrial membrane potential loss in human PC3 cells assessed as JC1 monomer level at 2.5 uM incubated for 24 hrs by JC1 staining based flow cytometry (reference value: 22.8%); format: functional
[19] = tested on: PC-3; test: Induction of mitochondrial membrane potential loss in human PC3 cells assessed as JC1 aggregate level at 2.5 uM incubated for 24 hrs by JC1 staining based flow cytometry (reference value: 76.94%); format: functional
[20] = tested on: PC-3; test: Induction of mitochondrial membrane potential loss in human PC3 cells assessed as JC1 monomer level at 5 uM incubated for 24 hrs by JC1 staining based flow cytometry (reference value: 22.8%); format: functional
[21] = tested on: PC-3; test: Induction of mitochondrial membrane potential loss in human PC3 cells assessed as JC1 aggregate level at 10 uM incubated for 24 hrs by JC1 staining based flow cytometry (reference value: 76.94%); format: functional
[22] = tested on: PC-3; test: Induction of apoptosis in human PC3 cells assessed as early apoptotic cells level at 2.5 uM incubated for 24 hrs by annexin V-FITC/propidium iodide dual staining based flow cytometry (reference value: 11.76%); format: functional
Procedure, shortened: (§4)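 PC-3 cells were grown 24 h, then treated 24 h at 2.5, 5.0 or 10 µM. Cells were trypsinised, washed twice in ice-cold PBS and stained in binding buffer with Annexin V-FITC followed by propidium iodide at room temperature in the dark. 10,000 cells per sample were run on a flow cytometer, with quadrants scored as live, early apoptotic, late apoptotic or necrotic.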

[23] = tested on: PC-3; test: Induction of apoptosis in human PC3 cells assessed as early apoptotic cells level at 5 uM incubated for 24 hrs by annexin V-FITC/propidium iodide dual staining based flow cytometry (reference value: 11.76%); format: functional; procedure, shortened: as §4
[24] = tested on: PC-3; test: Induction of apoptosis in human PC3 cells assessed as late apoptotic cells level at 5 uM incubated for 24 hrs by annexin V-FITC/propidium iodide dual staining based flow cytometry (reference value: 10.92%); format: functional; procedure, shortened: as §4
[25] = tested on: PC-3; test: Induction of apoptosis in human PC3 cells assessed as necrotic cells level at 5 uM incubated for 24 hrs by annexin V-FITC/propidium iodide dual staining based flow cytometry (reference value: 0.59%); format: functional; procedure, shortened: as §4
[26] = tested on: PC-3; test: Induction of apoptosis in human PC3 cells assessed as early apoptotic cells level at 10 uM incubated for 24 hrs by annexin V-FITC/propidium iodide dual staining based flow cytometry (reference value: 11.76%); format: functional; procedure, shortened: as §4
[27] = tested on: PC-3; test: Cell cycle arrest in human PC3 cells assessed as accumulation at G2/M phase at 10 uM incubated for 24 hrs by propidium iodide staining based flow cytometry (reference value: […])

SMILES: COc1ccc2cc(-c3nc4ccc(F)cc4[nH]3)c3cc(OC)c(OC)cc3c2c1
- Activity [1]: Active
- IC50 [2]: > 20 µM
- IC50 [3]: 6.32 µM
- IC50 [4]: > 20 µM
- IC50 [5]: > 20 µM
- Activity [6]: Active
- Activity [7]: Active
- Activity [8]: Active
- Activity [9]: Active
- Activity [10]: Active
- Activity [11]: Active
- Activity [12]: 55.93%
- Activity [13]: 27.8%
- Activity [14]: 11.3%
- Activity [15]: 49.29%
- Activity [16]: 11.76%
- Activity [17]: Dose-dependent effect
- Activity [18]: 33.35%
- Activity [19]: 66.43%
- Activity [20]: 67.42%
- Activity [21]: 4.29%
- Activity [22]: 36.2%
- Activity [23]: 33.41%
- Activity [24]: 34.03%
- Activity [25]: 0.44%
- Activity [26]: 22.94%
- Activity [27]: 44.16%
